Data on 19 compounds can be found in ChEMBL document CHEMBL1139657, “Isothiazoloquinolones containing functionalized aromatic hydrocarbons at the 7-position: synthesis and in vitro activity of a series of potent antibacterial agents with diminished cytotoxicity in human cells” (Bioorg Med Chem Lett, 2006).

≈ marks a conversion by molar mass, not a printed value.

For one assay, the system named is Escherichia coli. Briefly: Antimicrobial activity against Escherichia coli ATCC 25922. Format: functional. The method in brief:
(§1)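 MIC taken as lowest concentration giving no visible bacterial growth after incubation at 37 °C for 18–24 h.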

The next assay relates to HEp-2. Nature of the assay: Cytotoxicity against human Hep2 laryngeal carcinoma cell line. Format: functional.
For assay [1], the system named is Staphylococcus aureus. Briefly: Antimicrobial activity against methicillin-resistant Staphylococcus aureus 700699. In kind it is functional. The method in brief: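 MIC taken as the lowest compound concentration preventing visible bacterial growth after incubation at 37 °C for 18–24 h.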
Assay [2] deals with Staphylococcus aureus. Briefly: Antimicrobial activity against Staphylococcus aureus ATCC 29213. In kind it is functional. The method in brief:
as §1

Another assay concerns the target DNA gyrase (Escherichia coli, UniProt P0AES4+P0AES6). Nature of the assay: Inhibitory activity against wild type Escherichia coli gyrase. In kind it is protein-complex assay.
For assay [3], the target named is DNA topoisomerase 4 subunit A (Staphylococcus aureus, UniProt P0C1U9). Nature of the assay: Inhibitory activity against wild type Staphylococcus aureus topoisomerase 4.
The target in assay [4] is DNA topoisomerase II (Homo sapiens) (UniProt P11388+Q02880). Briefly: Inhibitory activity against human topoisomerase 2. In kind it is protein assay.

DNA topoisomerase 4 subunit A, sequence (P0C1U9 whole entry): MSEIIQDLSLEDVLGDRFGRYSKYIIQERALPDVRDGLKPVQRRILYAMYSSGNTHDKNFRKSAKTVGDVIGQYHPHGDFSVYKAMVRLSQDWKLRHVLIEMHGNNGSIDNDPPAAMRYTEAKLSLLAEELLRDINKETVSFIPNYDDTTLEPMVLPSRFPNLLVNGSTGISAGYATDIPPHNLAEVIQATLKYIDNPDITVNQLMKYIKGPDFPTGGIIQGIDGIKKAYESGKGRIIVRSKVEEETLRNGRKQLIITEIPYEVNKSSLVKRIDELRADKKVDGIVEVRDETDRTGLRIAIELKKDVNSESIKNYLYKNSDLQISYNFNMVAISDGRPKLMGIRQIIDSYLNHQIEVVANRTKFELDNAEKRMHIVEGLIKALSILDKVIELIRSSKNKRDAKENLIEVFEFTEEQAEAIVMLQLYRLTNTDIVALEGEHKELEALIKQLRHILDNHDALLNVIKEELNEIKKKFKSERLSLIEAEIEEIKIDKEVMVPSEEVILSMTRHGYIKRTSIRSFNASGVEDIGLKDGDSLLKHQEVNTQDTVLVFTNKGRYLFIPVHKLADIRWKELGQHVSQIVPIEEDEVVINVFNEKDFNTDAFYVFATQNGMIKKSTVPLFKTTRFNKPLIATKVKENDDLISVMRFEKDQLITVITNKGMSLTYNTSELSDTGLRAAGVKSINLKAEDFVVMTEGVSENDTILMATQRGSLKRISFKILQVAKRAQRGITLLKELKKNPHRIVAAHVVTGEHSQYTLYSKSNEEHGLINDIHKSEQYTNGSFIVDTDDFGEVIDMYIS

As a reminder, the MIC is the least concentration at which growth counts as inhibited. A low value points to a more susceptible organism. As usually defined, the CC50 is the concentration at which the toxic effect on the cells reaches its halfway point. As to `N#CCc1ccc(-c2cc3c(cc2F)c(=O)c2c(=O)[nH]sc2n3C2CC2)cc1`, the results for the MIC in the assay on Escherichia coli, with Staphylococcus aureus [1] and against Staphylococcus aureus [2] were 0.02 mg/L (≈ 0.0511 µM), 0.5 mg/L (≈ 1.28 µM) and 0.002 mg/L (≈ 0.00511 µM), respectively. In the assay on HEp-2, this compound came in with a CC50 of 84 µM.
The corresponding values for `COc1cccc(-c2cc3c(cc2F)c(=O)c2c(=O)[nH]sc2n3C2CC2)c1` are 0.125 mg/L (≈ 0.327 µM), 2 mg/L (≈ 5.23 µM), 0.004 mg/L (≈ 0.0105 µM) and 26 µM.
By IC50 is commonly meant the concentration needed to halve the response being measured. For the compound `CO/N=C1\CN(c2nc3c(cc2F)c(=O)c(C(=O)O)cn3C2CC2)CC1CN` (stereo not drawn) [GEMIFLOXACIN], the results for the MIC in the assay on Escherichia coli, in the assay on Staphylococcus aureus [1] and against Staphylococcus aureus [2] were 0.015 mg/L (≈ 0.0385 µM), 2 mg/L (≈ 5.14 µM) and 0.03 mg/L (≈ 0.077 µM), respectively. Further, the IC50 at DNA gyrase turned out to be 0.5 µM; in assay [3], 0.3 µM. In the assay on HEp-2, this compound gave a CC50 of 46 µM.
As to `O=c1[nH]sc2c1c(=O)c1cc(F)c(-c3cccc(O)c3)cc1n2C1CC1`, the values for the MIC against Escherichia coli, in the assay with Staphylococcus aureus [1] and against Staphylococcus aureus [2] were 0.06 mg/L (≈ 0.163 µM), 0.25 mg/L (≈ 0.679 µM) and 0.004 mg/L (≈ 0.0109 µM), respectively. The 50% inhibitory concentration (IC50) came to 0.2 µM against DNA gyrase and 1.6 µM in assay [3]. The same compound gave a CC50 in the assay on HEp-2 above 100 µM.
On to `N#Cc1ccccc1-c1cc2c(cc1F)c(=O)c1c(=O)[nH]sc1n2C1CC1`, for which the MIC is 2 mg/L (≈ 5.3 µM) in the assay on Escherichia coli, above 64 mg/L in the assay on Staphylococcus aureus [1] and 0.125 mg/L (≈ 0.331 µM) in the assay with Staphylococcus aureus [2]. This compound also yielded a 50% cytotoxic concentration (CC50) with HEp-2 above 85 µM.
The corresponding values for `COc1ccccc1-c1cc2c(cc1F)c(=O)c1c(=O)[nH]sc1n2C1CC1` are 2 mg/L (≈ 5.23 µM), 32 mg/L (≈ 83.7 µM), 0.125 mg/L (≈ 0.327 µM) and above 84 µM.
The corresponding values for `CC(=O)c1cccc(-c2cc3c(cc2F)c(=O)c2c(=O)[nH]sc2n3C2CC2)c1` are 0.125 mg/L (≈ 0.317 µM), 2 mg/L (≈ 5.07 µM), 0.004 mg/L (≈ 0.0101 µM) and above 100 µM.
The corresponding values for `COc1cc(-c2cc3c(cc2F)c(=O)c2c(=O)[nH]sc2n3C2CC2)ccc1O` are 0.06 mg/L (≈ 0.151 µM), 0.125 mg/L (≈ 0.314 µM), 0.001 mg/L (≈ 0.00251 µM) and 4 µM.
As to `O=c1[nH]sc2c1c(=O)c1cc(F)c(-c3ccccc3F)cc1n2C1CC1`, the MIC in the assay with Escherichia coli turned out to be 0.125 mg/L (≈ 0.337 µM); in the assay on Staphylococcus aureus [1], 8 mg/L (≈ 21.6 µM); in the assay on Staphylococcus aureus [2] it was 0.015 mg/L (≈ 0.0405 µM). Moreover, the CC50 with HEp-2 was above 100 µM.
The corresponding values for `COc1ccc(-c2cc3c(cc2F)c(=O)c2c(=O)[nH]sc2n3C2CC2)cc1` are 0.125 mg/L (≈ 0.327 µM), 2 mg/L (≈ 5.23 µM), 0.015 mg/L (≈ 0.0392 µM) and 91 µM.
For `CN(C)c1cccc(-c2cc3c(cc2F)c(=O)c2c(=O)[nH]sc2n3C2CC2)c1`, the MIC against Escherichia coli came out at 2 mg/L (≈ 5.06 µM); in the assay with Staphylococcus aureus [1], 32 mg/L (≈ 80.9 µM); in the assay with Staphylococcus aureus [2] it was 0.06 mg/L (≈ 0.152 µM). The same compound displayed a 50% cytotoxic concentration (CC50) with HEp-2 above 100 µM.
Regarding `O=c1[nH]sc2c1c(=O)c1cc(F)c(-c3cccc(F)c3)cc1n2C1CC1`, the results for the MIC in the assay on Escherichia coli, against Staphylococcus aureus [1] and against Staphylococcus aureus [2] were 0.125 mg/L (≈ 0.337 µM), 1 mg/L (≈ 2.7 µM) and 0.004 mg/L (≈ 0.0108 µM), respectively. The compound further registered an EC2 in assay [4] above 150 µM. In addition, the values for the IC50 (against DNA gyrase; in assay [3]) were 1 µM and 7.2 µM, respectively. In addition, the CC50 in the assay with HEp-2 came to 96 µM.
For `N#Cc1ccc(-c2cc3c(cc2F)c(=O)c2c(=O)[nH]sc2n3C2CC2)cc1`, the MIC against Escherichia coli stood at 1 mg/L (≈ 2.65 µM); against Staphylococcus aureus [1] it was 16 mg/L (≈ 42.4 µM); in the assay on Staphylococcus aureus [2] it was 0.03 mg/L (≈ 0.0795 µM). The same compound yielded a CC50 in the assay on HEp-2 above 100 µM.
As to `O=C(O)c1cn(C2CC2)c2cc(N3CCNCC3)c(F)cc2c1=O` [CIPROFLOXACIN], in the assay with HEp-2, the CC50 was above 100 µM. For the same compound, the MIC against Staphylococcus aureus [1] turned out to be 32 mg/L (≈ 96.6 µM); against Staphylococcus aureus [2], 0.25 mg/L (≈ 0.754 µM).
As to `O=c1[nH]sc2c1c(=O)c1cc(F)c(-c3ccc(F)cc3)cc1n2C1CC1`, the MIC in the assay with Escherichia coli worked out at 0.25 mg/L (≈ 0.675 µM); in the assay on Staphylococcus aureus [1], 32 mg/L (≈ 86.4 µM); with Staphylococcus aureus [2] it was 0.03 mg/L (≈ 0.081 µM). Further, the CC50 in the assay with HEp-2 is above 100 µM.
As to `NC(=O)c1cccc(-c2cc3c(cc2F)c(=O)c2c(=O)[nH]sc2n3C2CC2)c1`, the figures for the MIC in the assay with Escherichia coli, against Staphylococcus aureus [1] and with Staphylococcus aureus [2] were 0.125 mg/L (≈ 0.316 µM), 2 mg/L (≈ 5.06 µM) and 0.008 mg/L (≈ 0.0202 µM), respectively.
Consider `Nc1cccc(-c2cc3c(cc2F)c(=O)c2c(=O)[nH]sc2n3C2CC2)c1`, for which the MIC was 0.004 mg/L (≈ 0.0109 µM) with Escherichia coli, 8 mg/L (≈ 21.8 µM) against Staphylococcus aureus [1] and 0.008 mg/L (≈ 0.0218 µM) against Staphylococcus aureus [2]. Besides, the concentration for half-maximal inhibition (IC50) was determined as 3.1 µM against DNA gyrase and 10 µM in assay [3]. The CC50 in the assay with HEp-2 was above 100 µM.
As to `NCCc1ccc(-c2cc3c(cc2F)c(=O)c2c(=O)[nH]sc2n3C2CC2)cc1`, the figures for the MIC against Escherichia coli, with Staphylococcus aureus [1] and in the assay with Staphylococcus aureus [2] were 0.06 mg/L (≈ 0.152 µM), above 64 mg/L and 0.02 mg/L (≈ 0.0506 µM), respectively. This compound also gave a CC50 in the assay on HEp-2 of 11 µM.
The corresponding values for `O=c1[nH]sc2c1c(=O)c1cc(F)c(-c3ccccc3)cc1n2C1CC1` are 0.06 mg/L (≈ 0.17 µM), 16 mg/L (≈ 45.4 µM), 0.004 mg/L (≈ 0.0114 µM) and above 100 µM.
